Bioassay records (PubChem)
CRFR2-BP antag = antagonists of CRF-binding protein/CRF-R2 receptor complex | HEK293 CRF-R2/CRF-BP, CRF-induced calcium fluorescence | inhibition, % at 11.8 µM | actives 0.59% (n = 350,000) | AID 588475;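 active = inhibition of the ligand-induced calcium signal above about 50% at the single tested concentration, limit read from the data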
PKA-R2B activ = activates the human PKA-R2B holoenzyme complex; P22694+P31323; PKA-R2B holoenzyme dissociation, Cy5-IP20 fluorescence polarization; R2B truncated from residue 108, S112A mutant; 0% DMSO only, 100% 113 µM cGMP; activation, % at 11.4 µM; actives 0.079% (n = 340,000); AID 504700;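 active = activation above a cutoff set at the mean over all compounds plus 3 SD, cut at about 18% in these data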;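 also: higher means more holoenzyme dissociation and a rise in polarization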
SIRT5 inh = blocks human SIRT5 desuccinylation of peptide. Q9NXA8. Purified SirT5, succinyl-peptide AMC, trypsin-coupled fluorescence. inhibition, % at 15 µM. actives 1.1% (n = 330,000). AID 652115; in the data active = inhibition above about 15%; inconclusive = no clear call, values can overlap the other calls
Target sequence (Q9NXA8 whole entry, looked up): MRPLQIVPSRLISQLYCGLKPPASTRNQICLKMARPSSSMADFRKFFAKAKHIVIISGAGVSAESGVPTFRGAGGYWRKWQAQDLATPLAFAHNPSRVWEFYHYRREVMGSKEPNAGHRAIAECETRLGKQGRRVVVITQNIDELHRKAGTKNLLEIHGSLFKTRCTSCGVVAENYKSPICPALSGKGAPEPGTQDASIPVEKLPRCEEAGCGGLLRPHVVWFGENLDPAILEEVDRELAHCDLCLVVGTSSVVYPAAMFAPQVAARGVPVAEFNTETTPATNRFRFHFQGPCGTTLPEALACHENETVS
S100A4 MyoIIA = inhibitors of human S100A4 binding to myosin IIA peptide; P26447; S100A4/TAMRA-MyoIIA peptide fluorescence polarization; inhibition, % at 10.7 µM; actives 0.14% (n = 360,000);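 active = mean inhibition of at least 70% across replicates, with every replicate also reaching that level; inconclusive = mean inhibition reaches 70% but some replicates fall short; inactive = mean inhibition below 70%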
Target sequence (P26447 whole entry, looked up): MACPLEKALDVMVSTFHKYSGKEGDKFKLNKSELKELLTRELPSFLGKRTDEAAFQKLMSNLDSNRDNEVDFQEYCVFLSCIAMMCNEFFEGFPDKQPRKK
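Compound dosing: one dose per compound; test system: human S100A4 monomer with TAMRA-labelled myosin IIA peptide; probe or stimulus: TAMRA-labelled myosin IIA heavy-chain peptide probe, 5 nM; medium: HEPES buffer with Ca2+, pH 7.2; schedule: 5 min incubation before reading; benchmarks: neutral control DMSO, positive control TFP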
PKA-R1A activ = PKA-R1A complex activation; activation, % at 11.4 µM; actives 0.083% (n = 340,000); P00514+P68181; PKA-R1A dissociation, Cy5-IP20 fluorescence polarization; scaled: DMSO 0%, 113 µM cGMP 100%;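 active = percent activation above the mean of all tested compounds plus 3 SD, cut at about 19% in these data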;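 also: higher means more PKAc released from R1A so a rise in polarization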
* = called active by the depositor; ? = inconclusive; · = no result given; + = active, no number; ! = a repeat was not active. Most compounds without a hit are left out; they make up all but 1.5% or so of the library.

SMILES	CRFR2-BP antag	PKA-R2B activ	SIRT5 inh	S100A4 MyoIIA	PKA-R1A activ
O=C(O)C(c1ccccc1)N1C(=O)/C(=C\c2ccc(-c3ccccc3Cl)o2)SC1=S (stereo not drawn)	-103.7	-3.0	33.2*	-1.0	3.2
COC(=O)c1ccccc1NC(=O)c1nc(S(=O)(=O)Cc2ccccc2)ncc1Cl	54.3*	3.2	-0.8	2.0	-7.3
COc1ccc(S(=O)(=O)Nc2ccc3c(c2)C(=O)N([C@@H](C)CO)C[C@@H](C)[C@H](CN(C)S(=O)(=O)c2ccccc2)OCCCC[C@H](C)O3)cc1	·	·	22.1*	-13.3	·
C[C@H](CO)N1C[C@H](C)[C@H](CN(C)Cc2ccccc2O)OCc2cn(nn2)CCCC1=O	·	·	-5.6	-1.5	·
COc1ccc(Cn2c(C)nc3c(c(=O)c4ccccc4n3C)c2=O)cc1	-3.6	2.5	0.5	-12.1	-2.5
COc1cccc(CNC(=O)C[C@@H]2CC[C@H](NC(=O)C3CCC3)[C@@H](CO)O2)c1	·	·	14.2	1.7	·
C/C(=N\NC(=O)c1ccccc1NC(=O)c1ccc(Cl)cc1)c1ccncc1	71.5*	7.9	0.4	-4.7	0.4
O=C(NCCc1ccccc1)c1ccc(S(=O)(=O)N2CCCCC2)cc1	-14.3	-1.0	·	-3.8	-10.6
C[C@@H]1CN([C@@H](C)CO)C(=O)Cc2cc(NC(=O)Nc3cccc4ccccc34)ccc2O[C@@H]1CN(C)Cc1ccc2c(c1)OCO2	·	·	-0.5	3.5	·
COc1ccc(/C=C2\SC(=S)N(CC3CCCO3)C2=O)cc1 (stereo not drawn)	3.2	-14.2	4.1	1.3	-4.9
O=c1c2ccccc2n(Cc2ccc(F)cc2)c(=O)n1C1CCCC1	80.9*	-3.9	·	·	-11.4
CN(C)CC(=O)Nc1ccc2c(c1)[C@@H]1C[C@@H](CC(=O)NCc3ccc4c(c3)OCO4)O[C@@H](CO)[C@@H]1O2	·	·	-2.5	-3.9	·
CC(=O)N1[C@@H]2c3ccc(C4=CCCCC4)c(=O)n3C[C@H]1[C@H](CO)[C@H]2C(=O)NC1CCC1	·	·	-3.7	9.9	·
O=C(Nc1ccc(F)cc1)N[C@@H]1C=C[C@H](CC(=O)N2CCOCC2)O[C@H]1CO	·	·	2.0	35.1	·
CCC(=O)N1CC(=O)N2[C@@H](CO)[C@H](c3ccc(-c4ccncc4)cc3)[C@@H]2C1	·	·	-1.8	-8.8	·
CN(C)c1ccc(NC2=C(Cl)C(=O)c3ccccc3C2=O)cc1	75.2*	-1.6	-2.1	-1.4	3.0
CC(C)NC(=O)N(C)C[C@@H]1OCc2cnnn2CCCC(=O)N([C@@H](C)CO)C[C@H]1C	5.3	1.4	26.2*!	47.9	5.4
N#Cc1ccc(-c2ccc([C@@H]3[C@@H](CO)N4C(=O)CN(C(=O)C5CC5)C[C@H]34)cc2)cc1	·	·	-2.8	82.5*	·
O=C(Cc1cccs1)Nc1nc2c(ccc3ccccc32)s1	53.2*	-2.7	·	·	-10.6
O=C(c1ccc(F)cc1Cl)N(Cc1ccco1)C1CCS(=O)(=O)C1 (stereo not drawn)	74.6*	-1.8	0.6	-12.9	3.2
COc1cccc(NC(=O)N(C)C[C@H]2Oc3ncc(C4=CCCCC4)cc3C(=O)N([C@@H](C)CO)C[C@H]2C)c1	·	·	0.8	-10.2	·
C=CCNc1nnc(Cl)c2ccccc12	-34.2	2.1	25.6*	6.3	1.4
CC1=C/C(=N\Nc2ccccc2[N+](=O)[O-])CC(C)(C)C1	-57.1	2.0	19.4*	2.8	6.9
C[C@H](CO)N1C[C@H](C)[C@@H](CN(C)Cc2cccc(C(F)(F)F)c2)OCc2cn(nn2)CCCC1=O	·	·	-3.5	16.8	·
C[C@@H]1CN([C@H](C)CO)C(=O)c2cc(C3=CCCCC3)cnc2O[C@H]1CN(C)C(=O)C1CCOCC1	·	·	-5.4	9.6	·
SMILES	CRFR2-BP antag	PKA-R2B activ	SIRT5 inh	S100A4 MyoIIA	PKA-R1A activ
Cc1ccc(CNC(=O)CNC(=O)[C@@H]2Cc3ccccc3CN2)cc1	-1.9	1.5	36.6*	0.4	-6.0
Cc1ccc(S(=O)(=O)Nc2cccc3c2O[C@@H](CN(C)Cc2ccc4c(c2)OCO4)[C@@H](C)CN([C@H](C)CO)C3=O)cc1	·	·	15.0*	-18.0	·
CCOc1cc(C(=O)NC(CC(=O)O)c2ccc(OC3CCCC3)cc2)cc(OCC)c1OCC (stereo not drawn)	9.5	1.2	24.4*	0.6	6.7
COc1ccc(S(=O)(=O)Nc2cccc3c2O[C@H](CN(C)C)[C@H](C)CN([C@H](C)CO)C3=O)cc1	·	·	1.4	3.6	·
C[C@H](CO)N1C[C@H](C)[C@@H](CN(C)C)OCCCC[C@H](C)Oc2ccc(NS(=O)(=O)c3cccs3)cc2C1=O	·	·	-2.0	-3.4	·
CC(C)CC#Cc1ccc2c(c1)O[C@@H](CN(C)C(=O)C1CCCCC1)[C@H](C)CN([C@@H](C)CO)S2(=O)=O	·	·	16.8*	-16.2	·
Cc1cc(/C=N/NC(=O)c2ccoc2C)cc(C)c1O	68.0*	2.5	·	0.1	0.8
CCCCCNC(=O)C(c1cc2ccccc2o1)n1c(=O)c(-c2cc3ccccc3[nH]2)nc2ccccc21 (stereo not drawn)	·	·	-0.6	-2.5	·
Cc1nc(C)c(CC(=O)N2CCc3c([nH]c4ccccc34)C2c2ccccn2)s1 (stereo not drawn)	-4.2	-12.8	17.5*	-4.7	-8.7
COc1ccc(S(=O)(=O)N[C@@H]2CC[C@H](CCNC(=O)c3ccccc3F)O[C@@H]2CO)cc1	·	·	0.0	-35.2	·
O=S(=O)(c1ccc(F)cc1)N1CCCCN2[C@H](CO)[C@@H](c3ccc(C#CC4CCCC4)cc3)[C@@H]2C1	·	·	17.6*	1.0	·
CC(=O)c1cccc(NC(=O)C(C)OC(=O)c2ccc(Br)o2)c1 (stereo not drawn)	15.2	-0.9	3.2	-4.8	-2.4
Cc1cc(/C=N/NC(=O)c2cccc(N(C)C)c2)c(C)n1-c1cc(C(=O)O)cc(C(=O)O)c1	-3.5	0.1	20.4*	-2.2	-7.2
Cc1cc(-c2ccc(Br)cc2)n[nH]1	8.0	-9.3	15.6*	-2.6	-3.2
Cc1cn(CC(=O)N2CCN(c3ccccn3)CC2)c(=O)[nH]c1=O	95.6*	13.5	-3.6	3.3	16.0
COc1ccc(C(Nc2cccc([N+](=O)[O-])c2)P(=O)(OC(C)C)OC(C)C)cc1 (stereo not drawn)	-9.1	-14.7	-4.6	18.4	-17.4
